Data from ChEMBL document CHEMBL1122226, “6-Aryl-4,5-dihydro-3(2H)-pyridazinones. A new class of compounds with platelet aggregation inhibiting and hypotensive activities” (J Med Chem, 1983).
Converted amounts (≈) assume the structure as drawn.

Assays:
Homo sapiens [1] = species on record: Homo sapiens; assay: In vitro inhibition of ADP-induced human platelet aggregation; format: functional
How it was run: (§1)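 Human venous blood citrated with 10% v/v sodium citrate (3.8%); platelet-rich plasma spun at 300g, 10 min, 4 °C, used within 2 h. Compound in Me2SO (1% final) preincubated 10 min at room temperature; aggregation triggered by collagen 0.02 mg/mL final or ADP 0.85 μg/mL final; maximum rate read in Born aggregometer. EC50 from log dose–effect regression with 95% confidence limits.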

Homo sapiens [2] = species on record: Homo sapiens; assay: In vitro inhibition of collagen-induced human platelet aggregation.; format: functional, organism-based; how it was run: as §1
Homo sapiens [3] = species on record: Homo sapiens; assay: Relative activity (compared to acetylsalicylic acid) for in vitro inhibition of collagen-induced human platelet aggregation; format: functional
Rattus norvegicus [4] = assay: In vitro hypotensive activity in anesthetized rats after intraperitoneal administration.; format: functional; details: ip, in the assay text read “In vivo” for “In vitro”
How it was run: (§2)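 Male Sprague-Dawley rats, 230-280 g, urethane-anesthetized (ip); carotid arterial pressure recorded continuously by pressure transducer. Compounds given ip at 2 mL/kg. ED20, dose lowering mean carotid pressure by 20%, from log dose–effect regression; dihydralazine as reference.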

Rattus norvegicus [5] = assay: Activity relative to dihydralazine for in vitro hypotensive activity in anesthetized rats; format: functional; details: in the assay text read “in vivo” for “in vitro”; how it was run: as §2
Rattus norvegicus [6] = assay: Ex vivo inhibition of collagen-induced rat platelet aggregation after peroral administration; format: functional; details: po
How it was run: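 Male Sprague-Dawley rats, 200-250 g, dosed orally, three rats per dose. Blood drawn by heart puncture under ether 1 h post-dose; platelet-rich plasma prepared by centrifugation; aggregation induced with collagen 0.02 mg/mL final, maximum rate read in Born aggregometer.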

[7] = In vitro inhibition of collagen induced aggregation of human plateles and the ratio of ED33 to EC50 was reported; format: functional
How it was run: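 Ratio of oral ED33 (male Sprague-Dawley rats, 3 per dose, blood taken 1 h post-dose, collagen-triggered aggregation) to in vitro EC50 (human citrated platelet-rich plasma, 10 min room-temperature preincubation in 1% Me2SO, collagen 0.02 mg/mL final, regression-derived).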

Rattus norvegicus [8] = assay: In vivo hypotensive activity in anesthetized rats after intravenous administration.
Rattus norvegicus [9] = species on record: Rattus norvegicus; assay: Relative activity in rats based on acetylsalicylic acid; format: functional

Row | EC50 (Homo sapiens [1]; Homo sapiens, read-out: EC50) [mg/L] | EC50 (Homo sapiens [2]; Homo sapiens, read-out: EC50) [mg/L] | EC50 (Homo sapiens [2]) [mg/L] | EC50 (Homo sapiens [1]) [mg/L] | SMILES | Relative activity (Homo sapiens [3]) | ED20 (Rattus norvegicus [4]) [mg/kg] | Relative activity (Rattus norvegicus [5]) | ED33 (Rattus norvegicus [6]) [mg/kg] | Ratio [7] | ED20 (Rattus norvegicus [8]) [mg/kg] | Relative activity (Rattus norvegicus [9])
1 | 1.44 (≈ 5.55 µM) | 1.45 (≈ 5.59 µM) |  |  | CCCC(=O)Nc1ccc(C2=NNC(=O)CC2)cc1 | 341 | 0.46 | 0.74 |  |  |  | 
2 | > 46.4 | > 46.4 |  |  | O=C1CCC(c2ccc(NC(=O)CCCCl)cc2)=NN1 | <11 | > 1 | <0.34 |  |  |  | 
3 |  |  | 494 (≈ 2740 µM) |  | CC(=O)Oc1ccccc1C(=O)O [ASPIRIN] | 1 |  | 1 | 233 | 0.47 |  | 
4 | 3.74 (≈ 17.2 µM) | 5.27 (≈ 24.3 µM) |  |  | O=CNc1ccc(C2=NNC(=O)CC2)cc1 | 94 | 0.32 | 1.06 |  |  |  | 
5 | 0.0174 (≈ 0.0494 µM) | 0.00165 (≈ 0.00468 µM) |  |  | CCCCC[C@H](O)/C=C/[C@@H]1[C@H]2C/C(=C/CCCC(=O)O)O[C@H]2C[C@H]1O [EPOPROSTENOL] | 299394 |  |  |  |  | 0.00067 | 
6 | 0.64 (≈ 2.61 µM) | 0.74 (≈ 3.02 µM) |  |  | CCC(=O)Nc1ccc(C2=NNC(=O)CC2)cc1 | 668 | 0.06 | 5.63 | 41.6 | 56.3 |  | 5.6
7 | 0.052 (≈ 0.148 µM) |  |  |  | CCC(Br)C(=O)Nc1ccc(C2=NNC(=O)CC2C)cc1 (stereo unspecified) |  | 1.49 | 0.23 | 2.58 | 9.6 |  | 90.3
8 | 0.98 (≈ 3.5 µM) | 0.9 (≈ 3.22 µM) |  |  | O=C1CCC(c2ccc(NC(=O)CCCl)cc2)=NN1 | 549 | > 1 | <0.34 | 41.7 | 46.3 |  | 5.6
9 | 0.39 (≈ 1.47 µM) |  |  |  | O=C1CCC(c2ccc(NC(=O)CCl)cc2)=NN1 | 1976 | 0.37 | 0.91 | 15.7 | 62.8 |  | 14.8
10 | > 46.4 | > 46.4 |  |  | CN1N=C(c2ccc(N)cc2)CCC1=O | <11 | > 1 | <0.34 |  |  |  | 
11 | > 46.4 | > 46.4 |  |  | CC(=O)Nc1cccc(C2=NNC(=O)CC2)c1 | <11 | > 1 | <0.34 |  |  |  | 
12 | 2.64 (≈ 9.66 µM) | 3.34 (≈ 12.2 µM) |  |  | CCCCC(=O)Nc1ccc(C2=NNC(=O)CC2)cc1 | 148 | 1 | 0.34 |  |  |  | 
13 | 43.8 (≈ 216 µM) | 46.9 (≈ 231 µM) |  |  | CC1CC(c2ccc(N)cc2)=NNC1=O (stereo unspecified) | 11 | > 1 | <0.34 |  |  |  | 
14 | 0.16 (≈ 0.545 µM) |  |  |  | CC1CC(=O)NN=C1c1ccc(NC(=O)CCCl)cc1 (stereo unspecified) | 1647 | 0.044 | 7.68 | 47.5 | 158 |  | 4.9
15 | ~46.4 (≈ 147 µM) | ~21.5 (≈ 68 µM) |  |  | O=C1CCC(c2ccc(NC(=O)CN3CCOCC3)cc2)=NN1 | ~23 | > 1 | <0.34 |  |  |  | 
16 | 0.099 (≈ 0.337 µM) |  |  |  | CC(Cl)C(=O)Nc1ccc(C2=NNC(=O)CC2C)cc1 (stereo unspecified) [AMIPIZONE] | 15936 | 0.0081 | 41.7 | 0.63 | 20.3 |  | 370
17 | 21.9 (≈ 78.3 µM) | 6.31 (≈ 22.6 µM) |  |  | CC1CC(c2ccc(NC(=O)CCl)cc2)=NNC1=O (stereo unspecified) | 78 | > 1 | <0.34 |  |  |  | 
18 | 46.4 (≈ 189 µM) | 46.4 (≈ 189 µM) |  |  | CC(=O)Nc1ccc(C2=NNC(=O)C(C)C2)cc1 (stereo unspecified) | 11 | > 1 | <0.34 |  |  |  | 
19 | 1.47 (≈ 5 µM) | 3.16 (≈ 10.8 µM) |  |  | CCC(Cl)C(=O)Nc1ccc(C2=NNC(=O)CC2)cc1 (stereo unspecified) | 156 | 0.37 | 0.91 |  |  |  | 
20 | 0.33 (≈ 0.937 µM) |  |  |  | CC1CC(=O)NN=C1c1ccc(NC(=O)C(C)(C)Br)cc1 (stereo unspecified) |  | 2.93 | 0.12 | 3.49 | 3.9 |  | 66.8
21 | ~21.5 | ~21.5 |  |  | CCC(C)NCC(=O)Nc1ccc(C2=NNC(=O)CC2)cc1.Cl (stereo unspecified) | ~23 | > 1 | <0.34 |  |  |  | 
22 |  |  | 200 (≈ 559 µM) |  | COc1ccc2c(c1)c(CC(=O)O)c(C)n2C(=O)c1ccc(Cl)cc1 [INDOMETHACIN] | 2.47 |  |  |  |  |  | 

Row | EC50 (Homo sapiens [1]; Homo sapiens, read-out: EC50) [mg/L] | EC50 (Homo sapiens [2]; Homo sapiens, read-out: EC50) [mg/L] | EC50 (Homo sapiens [2]) [mg/L] | EC50 (Homo sapiens [1]) [mg/L] | SMILES | Relative activity (Homo sapiens [3]) | ED20 (Rattus norvegicus [4]) [mg/kg] | Relative activity (Rattus norvegicus [5]) | ED33 (Rattus norvegicus [6]) [mg/kg] | Ratio [7] | ED20 (Rattus norvegicus [8]) [mg/kg] | Relative activity (Rattus norvegicus [9])
23 | > 46.4 | > 46.4 |  |  | Nc1cccc(C2=NNC(=O)CC2)c1 | <11 | > 1 | <0.34 |  |  |  | 
24 | 0.15 (≈ 0.536 µM) |  |  |  | CC1CC(=O)NN=C1c1ccc(NC(=O)CCl)cc1 (stereo unspecified) |  | 0.15 | 2.25 | 12.2 | 111 |  | 19.1
25 | ~21.5 | ~4.64 |  |  | C=CCNCC(=O)Nc1ccc(C2=NNC(=O)CC2)cc1.Cl | ~107 | > 1 | <0.34 |  |  |  | 
26 | 0.5 (≈ 1.37 µM) |  |  |  | CC1CC(=O)NN=C1c1ccc(NC(=O)C(C)(C)CBr)cc1 (stereo unspecified) | 1123 | 0.34 | 0.99 | 3.5 | 8 |  | 66.6
27 | 0.28 (≈ 0.87 µM) |  |  |  | CC1CC(=O)NN=C1c1ccc(NC(=O)C(C)(C)CCl)cc1 (stereo unspecified) | 1051 | 0.61 | 0.55 | 5 | 10.6 |  | 46.6
28 | > 46.4 | > 46.4 |  |  | C[N+]1(CC(=O)Nc2ccc(C3=NNC(=O)CC3)cc2)CCCC1.[Cl-] | <11 | > 1 | <0.34 |  |  |  | 
29 | ~46.4 | ~21.5 |  |  | CC(C)NCC(=O)Nc1ccc(C2=NNC(=O)CC2)cc1.Cl | ~23 | > 1 | <0.34 |  |  |  | 
30 | 1 (≈ 4.32 µM) | 1.09 (≈ 4.71 µM) |  |  | CC(=O)Nc1ccc(C2=NNC(=O)CC2)cc1 | 453 | 0.2 | 1.69 |  |  |  | 
31 | ~46.4 | ~10 |  |  | CCCNCC(=O)Nc1ccc(C2=NNC(=O)CC2)cc1.Cl | ~49 | > 1 | <0.34 |  |  |  | 
32 | 0.26 (≈ 0.769 µM) |  |  |  | CC(Br)C(=O)Nc1ccc(C2=NNC(=O)CC2C)cc1 (stereo unspecified) |  | 0.4 | 0.85 | 8.18 | 14.1 |  | 28.5
33 | 0.45 (≈ 1.61 µM) | 0.28 (≈ 1 µM) |  |  | CC(Cl)C(=O)Nc1ccc(C2=NNC(=O)CC2)cc1 (stereo unspecified) | 1764 | 0.53 | 0.64 | 22.6 | 82.7 |  | 10.3
34 | 32.9 (≈ 112 µM) | 33.8 (≈ 115 µM) |  |  | CC(Cl)C(=O)Nc1ccc(C2=NNC(=O)C(C)C2)cc1 (stereo unspecified) | 15 | > 1 | <0.34 |  |  |  | 
35 | 46.4 (≈ 245 µM) | 14.8 (≈ 78.2 µM) |  |  | Nc1ccc(C2=NNC(=O)CC2)cc1 | 33 | 0.18 | 1.88 |  |  |  | 
36 | 4.78 (≈ 15.5 µM) | 3.29 (≈ 10.7 µM) |  |  | CC(Cl)CC(=O)Nc1ccc(C2=NNC(=O)CC2C)cc1 (stereo unspecified) | 150 | 0.187 | 1.81 |  |  |  | 
37 |  |  | 149 (≈ 783 µM) | 310 (≈ 1630 µM) | N/N=c1\[nH][nH]/c(=N\N)c2ccccc12 [DIHYDRALAZINE] | 3 | 0.34 | 1 |  |  |  | 
38 | > 46.4 | > 46.4 |  |  | CN1N=C(c2ccc(NC(=O)CCl)cc2)CCC1=O | <11 | > 1 | <0.34 |  |  |  | 
39 | ~10 | ~10 |  |  | CCN(CC)CC(=O)Nc1ccc(C2=NNC(=O)CC2)cc1.Cl | ~49 | > 1 | <0.34 |  |  |  | 
40 | 1.63 (≈ 5.3 µM) | 1.66 (≈ 5.39 µM) |  |  | CC1CC(=O)NN=C1c1ccc(NC(=O)CCCCl)cc1 (stereo unspecified) | 298 | 0.32 |  |  |  |  | 
41 | 11.4 (≈ 37 µM) | 9.24 (≈ 30 µM) |  |  | CC(C)(CCl)C(=O)Nc1ccc(C2=NNC(=O)CC2)cc1 | 54 | > 1 | <0.34 |  |  |  | 
42 | 0.035 (≈ 0.114 µM) | 0.069 (≈ 0.224 µM) |  |  | CCC(Cl)C(=O)Nc1ccc(C2=NNC(=O)CC2C)cc1 (stereo unspecified) | 7159 | 0.65 | 0.52 | 0.66 | 9.6 |  | 353
43 | > 46.4 | > 46.4 |  |  | CC(=O)Nc1ccc(C2=NN(C)C(=O)CC2)cc1 | <11 | 1 | 0.34 |  |  |  | 
